For 33 compounds, TCS50 results are on record in ChEMBL document CHEMBL1146596, “New lupane derived compounds with pro-apoptotic activity in cancer cells: synthesis and structure-activity relationships” (2003).

Molecules are shown by their SMILES. A value given as a limit tells only on which side of the number the result lay.

For the test, the system named is CCRF-CEM. In words: Cytotoxicity against chemosensitive CEM-T lymphoblastc leukemia cell line. Format: functional, Homo sapiens. The method in brief: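 Cells were kept in DMEM/RPMI 1640 with 10% fetal calf serum, 2 mM glutamine and antibiotics. They were seeded at 2500–30 000 cells/well according to growth characteristics and preincubated 24 h at 37 °C, 5% CO2. Four-fold compound dilutions were tested in duplicate for 72 h. MTT was then added for 1–4 h, the formazan was dissolved in 10% SDS (pH 5.5) overnight, and OD was read at 540 nm. Survival was taken relative to mean control, and TCS50 was derived from dose–response curves.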
Compound `COC(=O)[C@@]1(CC(=O)C(=O)C(C)C)CC[C@]2(C)[C@H](CC[C@@H]3[C@@]4(C)CC[C@H](OC(C)=O)C(C)(C)[C@@H]4CC[C@]32C)C1=O` came in with a TCS50 of 107 µM.
`CC(=O)OCOC(=O)[C@]1(COC(C)=O)CC[C@]2(C)[C@H](CC[C@@H]3[C@@]4(C)CC[C@H](OC(C)=O)C(C)(C)[C@@H]4CC[C@]32C)C1=O` registered a TCS50 of 86 µM.
As to `CC(=O)O[C@H]1CC[C@]2(C)[C@H]3CC[C@H](C(=O)O)[C@@](C)(CCC(=O)O)[C@]3(C)CC[C@H]2C1(C)C`, the TCS50 is more than 250 µM.
For the compound `CC(=O)OCOC(=O)[C@@]12CC[C@]3(C)[C@H](CC[C@@H]4[C@@]5(C)CC[C@H](OC(C)=O)C(C)(C)[C@@H]5CC[C@]43C)C1=C(C(C)C)C(=O)C2`, the TCS50 is more than 250 µM.
`CC(=O)OC[C@@]1(C(=O)C(=O)C(=O)C(C)C)CC[C@]2(C)[C@H](CC[C@@H]3[C@@]4(C)CC[C@H](OC(C)=O)C(C)(C)[C@@H]4CC[C@]32C)C1=O` yielded a TCS50 of 71 µM.
In turn, `COC(=O)C[C@]1(COC(C)=O)CC[C@]2(C)[C@H](CC[C@@H]3[C@@]4(C)CC[C@H](OC(C)=O)C(C)(C)[C@@H]4CC[C@]32C)C1=O` registered a TCS50 of more than 250 µM.
`CC(=O)OCOC(=O)[C@@]1(CC(=O)C(=O)C(C)C)CC[C@]2(C)[C@H](CC[C@@H]3[C@@]4(C)CC[C@H](OC(C)=O)C(C)(C)[C@@H]4CC[C@]32C)C1=O` registered a TCS50 of 18 µM.
`CC(=O)OC[C@@]1(CC(=O)C(=O)C(C)C)CC[C@]2(C)[C@H](CC[C@@H]3[C@@]4(C)CC[C@H](OC(C)=O)C(C)(C)[C@@H]4CC[C@]32C)C1=O` gave a TCS50 of more than 250 µM.
`COC(=O)C[C@]1(C(=O)OCOC(=O)C(C)(C)C)CC[C@]2(C)[C@H](CC[C@@H]3[C@@]4(C)CC[C@H](OC(C)=O)C(C)(C)[C@@H]4CC[C@]32C)C1=O`: the TCS50 is 99 µM.
On to `CC(=O)OC[C@@]1(CC(=O)O)CC[C@]2(C)[C@H](CC[C@@H]3[C@@]4(C)CC[C@H](OC(C)=O)C(C)(C)[C@@H]4CC[C@]32C)C1=O`, for which the TCS50 was determined as 5 µM.
Turning to `COC(=O)C[C@]1(C(=O)OC)CC[C@]2(C)[C@H](CC[C@@H]3[C@@]4(C)CC[C@H](OC(C)=O)C(C)(C)[C@@H]4CC[C@]32C)C1=O`, the TCS50 was more than 250 µM.
With `COC(=O)[C@@]12CC[C@]3(C)[C@H](CC[C@@H]4[C@@]5(C)CC[C@H](OC(C)=O)C(C)(C)[C@@H]5CC[C@]43C)C1=C(C(C)C)C(=O)OC2=O`, the TCS50 amounted to 127 µM.
Under `C=C1CC[C@]2(C)[C@H](CC[C@@H]3[C@@]4(C)CC[C@H](OC(C)=O)C(C)(C)[C@@H]4CC[C@]32C)C1=O` stands more than 250 µM; under `CC(=O)O[C@H]1CC[C@]2(C)[C@H]3CC[C@@H]4C(=O)[C@]5(CC[C@@]4(C)[C@]3(C)CC[C@H]2C1(C)C)COC(=O)C5`, more than 250 µM.
For the compound `CC(=O)O[C@H]1CC[C@]2(C)[C@H]3CC[C@@H]4C5=C(C(C)C)C(=O)C[C@]5(CO)CC[C@@]4(C)[C@]3(C)CC[C@H]2C1(C)C`, the TCS50 came out at 232 µM.
Next, `COC(=O)[C@@]1(CC(=O)O)CC[C@]2(C)[C@H](CC[C@@H]3[C@@]4(C)CC[C@H](OC(C)=O)C(C)(C)[C@@H]4CC[C@]32C)C1=O`: 110 µM; `CC(=O)OC[C@@]12CC[C@]3(C)[C@H](CC[C@@H]4[C@@]5(C)CC[C@H](OC(C)=O)C(C)(C)[C@@H]5CC[C@]43C)C1=C(C(C)C)C(=O)C2`: 14 µM; `COC(=O)C[C@@H]1CC[C@]2(C)[C@H](CC[C@@H]3[C@@]4(C)CC[C@H](OC(C)=O)C(C)(C)[C@@H]4CC[C@]32C)C1=O`: 106 µM.
Next, `CC(=O)OCOC(=O)[C@@]12CC[C@]3(C)[C@H](CC[C@@H]4[C@@]5(C)CC[C@H](OC(C)=O)C(C)(C)[C@@H]5CC[C@]43C)C1=C(C(C)C)C(=O)C2=O`: 3 µM.
The compound `COC(=O)C[C@]1(C(=O)OCOC(C)=O)CC[C@]2(C)[C@H](CC[C@@H]3[C@@]4(C)CC[C@H](OC(C)=O)C(C)(C)[C@@H]4CC[C@]32C)C1=O` registered a TCS50 of 94 µM.
Under `CC(=O)OC[C@@]12CC[C@]3(C)[C@H](CC[C@@H]4[C@@]5(C)CC[C@H](OC(C)=O)C(C)(C)[C@@H]5CC[C@]43C)C1=C(C(C)C)C(=O)C2=O` stands 66 µM; under `CC(=O)O[C@H]1CC[C@]2(C)[C@H]3CC[C@H](C(=O)OCOC(=O)C(C)(C)C)[C@@](C)(CCC(=O)OCOC(=O)C(C)(C)C)[C@]3(C)CC[C@H]2C1(C)C`, more than 250 µM; under `COC(=O)[C@]1(COC(C)=O)CC[C@]2(C)[C@H](CC[C@@H]3[C@@]4(C)CC[C@H](OC(C)=O)C(C)(C)[C@@H]4CC[C@]32C)C1=O`, 120 µM.
`COC(=O)[C@@]12CC[C@]3(C)[C@H](CC[C@@H]4[C@@]5(C)CC[C@H](OC(C)=O)C(C)(C)[C@@H]5CC[C@]43C)C1=C(C(C)C)C(=O)C2` registered a TCS50 of 20.4 µM.
As to `CCOC[C@@H]1CC[C@]2(C)[C@H](CC[C@@H]3[C@@]4(C)CC[C@H](OC(C)=O)C(C)(C)[C@@H]4CC[C@]32C)C1=O`, the TCS50 is 50 µM.
`CC(=O)O[C@H]1CC[C@]2(C)[C@H]3CC[C@@H]4C5=C(C(C)C)C(=O)C[C@]5(C(=O)OCOC(=O)C(C)(C)C)CC[C@@]4(C)[C@]3(C)CC[C@H]2C1(C)C` showed a TCS50 of 62.7 µM.
Compound `CC(=O)OC[C@@]12CC[C@]3(C)[C@H](CC[C@@H]4[C@@]5(C)CC[C@H](OC(C)=O)C(C)(C)[C@@H]5CC[C@]43C)C1=C(C(C)C)C(=O)OC2=O` yielded a TCS50 of more than 250 µM.
`CC(=O)OC[C@]12C=CC(C(C)C)=C1[C@H]1CC[C@@H]3[C@@]4(C)CC[C@H](OC(C)=O)C(C)(C)[C@@H]4CC[C@@]3(C)[C@]1(C)CC2` yielded a TCS50 of more than 250 µM.
Under `CC(=O)O[C@H]1CC[C@]2(C)[C@H]3CC[C@@H]4C5=C(C(C)C)C(=O)C[C@]5(C(=O)O)CC[C@@]4(C)[C@]3(C)CC[C@H]2C1(C)C` stands more than 250 µM; under `CC(=O)O[C@H]1CC[C@]2(C)[C@H]3CC[C@@H]4C(=O)[C@@](CC(=O)C(=O)C(C)C)(C(=O)OCOC(=O)C(C)(C)C)CC[C@@]4(C)[C@]3(C)CC[C@H]2C1(C)C`, more than 250 µM; under `COC(=O)CC[C@]1(C)[C@@H](C(=O)OC)CC[C@@H]2[C@@]3(C)CC[C@H](OC(C)=O)C(C)(C)[C@@H]3CC[C@]21C`, more than 250 µM.
In turn, `CC(=O)O[C@H]1CC[C@]2(C)[C@H]3CC[C@@H]4C(=O)CCC[C@@]4(C)[C@]3(C)CC[C@H]2C1(C)C` yielded a TCS50 of more than 250 µM.
The compound `CC(=O)O[C@H]1CC[C@]2(C)[C@H]3CC[C@@H]4C5=C(C(C)C)C(=O)C(=O)[C@]5(C(=O)OCOC(=O)C(C)(C)C)CC[C@@]4(C)[C@]3(C)CC[C@H]2C1(C)C` came in with a TCS50 of 105.4 µM.
